Measured values published in the RNAGym collection of RNA variant scans (doi:10.1126/science.aae0568).
Fewer inactive variants are shown than the library holds.

B1: tRNA (parent)
chain: GUUCCGUUGGCGUAAUGGUAACGCGUCUCCCUCCUAAGGAGAAGACUGCGGGUUCGAGUCCCGUACGGAACG

Variants of: B1
Test: yeast fitness relative to wild type (ratio to wild type); higher = fitter; tRNA-Arg(CCU), competitive growth, 37 C, YPD
Method in brief: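 Start and end populations of a pooled competition were compared by 100-nucleotide paired-end sequencing of gene amplicons. The Saccharomyces cerevisiae strains carried tRNA-Arg(CCU) gene variants at the native genomic locus, synthesised with a 3% per-site mutation rate at 69 sites, and competed in YPD at 37°C for 24 hours in six parallel replicates. Darwinian fitness relative to wild type was based on the change in genotype frequencies. Genotypes required ≥ 100 starting reads, and estimates < 0.5 were set to 0.5.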
A36G A42G C46G G68C showed a yeast fitness of no more than 0.5. U13A A15C C33G C49U U64A showed a yeast fitness of no more than 0.5. C24U A45G C46G C55G showed a yeast fitness of 0.588. Work on U8G A21U C29U G68C yielded a yeast fitness of no more than 0.5. C24G G68C gave a yeast fitness of 0.599. Work on C5G C34U G44C U47G yielded a yeast fitness of no more than 0.5. For U59A C61G, the yeast fitness was 0.62. Variant G52A A57U C61G has a yeast fitness of no more than 0.5. With U3C C30G G52A A70U the yeast fitness was 0.641. In the case of C11G A15C C24G C46A C66U, the yeast fitness is reported as no more than 0.5. With G12A G25A G48A the yeast fitness was 0.66. Work on A15G G39A C62G yielded a yeast fitness of 0.568. Work on U3G A69U yielded a yeast fitness of 0.924. C27G G38C C55U gave a yeast fitness of no more than 0.5. Work on U13A C30G C61U G68A yielded a yeast fitness of no more than 0.5. C49A A65U showed a yeast fitness of 0.962. C4G G17C C33G showed a yeast fitness of no more than 0.5. C4A C11G A69U gave a yeast fitness of no more than 0.5. With C11G G12A C22U G39A U64A the yeast fitness was no more than 0.5. For C22G G39C, the yeast fitness was 0.823. U28C C33A A42C A45U showed a yeast fitness of no more than 0.5. G18A C27U showed a yeast fitness of 0.712. Variant C24G C33U has a yeast fitness of 0.646. Variant C5U A37G A43C C62U has a yeast fitness of 0.541. Work on U26G C33G C34G A40U G68A yielded a yeast fitness of no more than 0.5. Variant G6A G12C U16C A21U has a yeast fitness of 0.532. C11A C24U C31U G67A gave a yeast fitness of no more than 0.5. Variant C11G C30U C34U has a yeast fitness of no more than 0.5. C5G C22G C55G G63C gave a yeast fitness of 0.679. U13C C49G gave a yeast fitness of 0.896. Work on A21U A57G yielded a yeast fitness of 0.882. Variant A20U C29U C30U U59A has a yeast fitness of 0.636. In the case of A20U A40G G44C, the yeast fitness is reported as no more than 0.5. With G9A C31A G41C A69C the yeast fitness was no more than 0.5. For U3A G12A A14U C46A, the yeast fitness was no more than 0.5. For C33U C34G C66U, the yeast fitness was 0.542. With C4U A21U C66A the yeast fitness was no more than 0.5. With C5A C62U A70C the yeast fitness was 0.616. In the case of G9A C11G U19C, the yeast fitness is reported as 0.536. A14C C27G C46G A65G showed a yeast fitness of 0.576. For U3C G23C C27G G39A C66U, the yeast fitness was no more than 0.5. C11G A20U C30G C49G U53G gave a yeast fitness of 0.571. Variant A45C C66A has a yeast fitness of 0.665. C34U G56A G67A gave a yeast fitness of no more than 0.5. Work on U16A A45C A65G yielded a yeast fitness of no more than 0.5. U3G C49U G58A showed a yeast fitness of 0.901. C24G A57U G67C showed a yeast fitness of 0.612. Work on C46U G56C yielded a yeast fitness of 0.698. In the case of G17A A20U C24U, the yeast fitness is reported as 0.547. Variant A15G C29G has a yeast fitness of 0.635. In the case of C5U G6A A15U C31U U32C G67C, the yeast fitness is reported as no more than 0.5. In the case of C11A A37G A40G A43G G52C U59G, the yeast fitness is reported as no more than 0.5. Work on U13C A36C C61A yielded a yeast fitness of 0.651. U8A G18C C66U gave a yeast fitness of no more than 0.5. In the case of A14C G18C G41C, the yeast fitness is reported as 0.662. Work on G9A A36G yielded a yeast fitness of 1.03. G6C C29G C60A gave a yeast fitness of no more than 0.5. With C34G A65U C66A the yeast fitness was no more than 0.5. G17C U19C C27U A65C showed a yeast fitness of 0.641. In the case of U8C C27U C49U G52A C60A, the yeast fitness is reported as no more than 0.5. C34G U35G A40U A42G C61G showed a yeast fitness of no more than 0.5. With C11G C34G the yeast fitness was 0.524. For C22G C33U A36C A40U, the yeast fitness was 0.665. In the case of G25C G39A G63C A70U, the yeast fitness is reported as no more than 0.5. C34A A36U C55G C66A showed a yeast fitness of no more than 0.5. In the case of C4A A42G, the yeast fitness is reported as 0.991. For A45G A65U, the yeast fitness was 0.911. For U3C G12C A20G A43G C61U, the yeast fitness was no more than 0.5. For C11G A36U C66U, the yeast fitness was no more than 0.5. Variant C22G G39A A70G has a yeast fitness of 0.599. C4A A14G G52C C66U gave a yeast fitness of no more than 0.5. For U8G C22U, the yeast fitness was 0.632. C31G U32G C33U A70G showed a yeast fitness of no more than 0.5. Work on C11G C29G A40G G41A C49A C62G yielded a yeast fitness of 0.751. Variant U2A C34G G58C C66U has a yeast fitness of no more than 0.5. Work on G52C G68C yielded a yeast fitness of 0.639. Work on C30G A37G C55G yielded a yeast fitness of 0.537. In the case of G17A C22U U28C A57G C61U A69U, the yeast fitness is reported as no more than 0.5. G25A C62A A70U showed a yeast fitness of 0.678. U7A G18C C27G G38A showed a yeast fitness of no more than 0.5. A21G U47A G48A A65U gave a yeast fitness of no more than 0.5. In the case of C5U C29G G63A, the yeast fitness is reported as no more than 0.5. A20G C34U G38A A43G G68U showed a yeast fitness of no more than 0.5.
